Published values from different studies.
Lines come from different studies, so protocols differ.
Target: Serine/threonine-protein kinase Nek1 (NEK1, Homo sapiens, UniProt Q96PY6)
Sequence (Q96PY6 1-1258, as in one of the studies): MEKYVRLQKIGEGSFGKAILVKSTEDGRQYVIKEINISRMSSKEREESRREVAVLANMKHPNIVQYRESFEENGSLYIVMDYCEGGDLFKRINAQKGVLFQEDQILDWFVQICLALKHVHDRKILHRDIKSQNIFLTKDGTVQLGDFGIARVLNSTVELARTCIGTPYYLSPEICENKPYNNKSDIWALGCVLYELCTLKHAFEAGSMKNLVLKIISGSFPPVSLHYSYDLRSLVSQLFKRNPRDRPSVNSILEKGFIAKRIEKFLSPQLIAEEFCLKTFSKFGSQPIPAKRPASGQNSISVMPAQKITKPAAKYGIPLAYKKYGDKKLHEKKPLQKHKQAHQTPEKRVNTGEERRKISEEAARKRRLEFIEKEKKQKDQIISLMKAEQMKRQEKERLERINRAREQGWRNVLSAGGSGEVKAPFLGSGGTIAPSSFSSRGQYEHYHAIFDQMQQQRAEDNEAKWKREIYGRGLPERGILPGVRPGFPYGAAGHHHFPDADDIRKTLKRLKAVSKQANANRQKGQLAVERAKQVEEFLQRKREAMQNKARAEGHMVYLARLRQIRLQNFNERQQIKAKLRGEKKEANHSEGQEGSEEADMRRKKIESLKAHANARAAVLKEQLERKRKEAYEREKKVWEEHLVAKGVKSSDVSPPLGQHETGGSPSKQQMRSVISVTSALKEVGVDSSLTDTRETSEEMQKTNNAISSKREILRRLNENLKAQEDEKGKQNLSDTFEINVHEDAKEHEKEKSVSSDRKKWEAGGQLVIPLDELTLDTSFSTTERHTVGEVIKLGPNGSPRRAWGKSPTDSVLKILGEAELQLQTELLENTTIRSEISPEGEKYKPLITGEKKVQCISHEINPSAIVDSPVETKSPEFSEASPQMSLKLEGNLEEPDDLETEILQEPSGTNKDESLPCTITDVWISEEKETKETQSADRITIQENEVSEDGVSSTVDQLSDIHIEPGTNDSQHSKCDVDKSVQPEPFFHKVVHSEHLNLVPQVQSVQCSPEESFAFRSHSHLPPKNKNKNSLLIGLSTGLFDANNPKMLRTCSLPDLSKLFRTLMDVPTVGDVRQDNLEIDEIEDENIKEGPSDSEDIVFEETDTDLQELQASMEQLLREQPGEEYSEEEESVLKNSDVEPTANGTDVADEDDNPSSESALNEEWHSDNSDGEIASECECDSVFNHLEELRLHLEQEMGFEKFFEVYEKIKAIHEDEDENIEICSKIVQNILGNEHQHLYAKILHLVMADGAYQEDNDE

SMILES | effect on | method | concentration | remaining binding [%]
CN(C)c1nccc(-c2cnc3ncccn23)n1 | binding |  | 1 µM | 100
O=C(O)c1cc(-c2ccc(C3CCNCC3)cc2)c2ccc(-c3ccc(C(F)(F)F)cc3)cc2c1 | cell-free assay | competition with immobilised ligand | 1 µM | 100
c1cncc(-c2cccc(Nc3nccc(NC4CCCCC4)n3)c2)c1 | binding | competition with immobilised ligand | 10 µM | 91
O=C(c1ccc(Nc2ncc(Cl)c(-c3ccc(Cl)s3)n2)cc1)N1CCC(N2CCCC2)CC1 | binding | competition with immobilised ligand | 1 µM | 23
O=C(NCC1CCOCC1)c1n[nH]cc1NC(=O)c1c(F)cccc1F | binding | competition with immobilised ligand | 1 µM | 100
Cc1cnc(Nc2ccc(C(=O)N3CCC(N4CCCC4)CC3)cc2)nc1-c1cc2ccccc2s1 | binding | competition with immobilised ligand | 1 µM | 18
CN(CCCC(F)(F)F)c1nccc(-c2cnn3ncccc23)n1 | binding |  | 1 µM | 100
CNC(=O)Nc1ccc2c(c1)CC[C@@]21OC(=O)N(CC(=O)N(Cc2ccc(F)cc2)[C@@H](C)C(F)(F)F)C1=O | cell-free assay | competition with immobilised ligand | 1 µM | 100
O=C(c1ccc(Nc2ncc(Cl)c(-c3cc4ccccc4s3)n2)cc1)N1CCC(N2CCCC2)CC1 | binding | competition with immobilised ligand | 1 µM | 27
Cn1nc(C(=O)NCc2ccc(C(=O)O)cc2)cc1-c1ccc2[nH]ccc2c1 | cell-free assay | competition with immobilised ligand | 0.1 µM | 100
CN(C)c1ncc(F)c(-c2cnn3ncccc23)n1 | binding |  | 1 µM | 100
COc1cnc(Nc2cccc(S(N)(=O)=O)c2)nc1N1CCN(c2ccccc2)CC1 | binding | competition with immobilised ligand | 1 µM | 92
N[C@H]1CCN(c2nccc(-c3cnn4ncccc34)n2)C1 | binding |  | 1 µM | 97
Nc1cnc(N2CCc3cc(S(=O)(=O)Nc4c(F)cc(Cl)cc4F)cc(N4CCCC4=O)c32)nc1 | binding | competition with immobilised ligand | 1 µM | 46
CCN1CCN(Cc2ccc(C(=O)Nc3ccc(C)c(Oc4ccc5c(c4)CC(=O)N5)c3)cc2C(F)(F)F)CC1 | binding | competition with immobilised ligand | 1 µM | 100
C[C@H]1CCN(c2nccc(-c3cnn4ncccc34)n2)C1 | binding |  | 1 µM | 100
O=C(NCc1ncc(C(F)(F)F)cc1Cl)c1ccc2c(c1)C1(CCS(=O)(=O)CC1)[C@H](C1CC1)N2S(=O)(=O)c1ccc(F)cc1 | cell-free assay | competition with immobilised ligand | 1 µM | 100
Nc1ncc2c(n1)-c1c([nH]c3ccc(C#CC4CC4)cc13)CCCC2 | binding | competition with immobilised ligand | 1 µM | 100
CN(C)c1nccc(-c2cnn3ncccc23)n1 | binding |  | 1 µM | 88
Cn1cc(Cl)c2c(Oc3c(F)cc(Nc4cc(Cl)nc(N)n4)cc3F)ccnc21 | cell-free assay | competition with immobilised ligand | 0.1 µM | 100
Cc1cnn2ncc(-c3ccnc(N(C)C)n3)c2c1 | binding |  | 1 µM | 100
C=CC(=O)N1CCC(C(=O)NCC(=O)N2CCN(c3nc(-c4cnc(N)nc4C(F)F)nc(N4CCOCC4)n3)CC2)CC1 | binding | competition with immobilised ligand | 1 µM | 96
